pIC50: −log10 of the molar value. Activity calls are given as the source filed them. The rule behind the calls is not given here.
How the values were obtained:
DU-145 [1] = assay: Antiproliferative activity against human DU145 cells assessed as growth inhibition at 5 ug/mL after 48 hrs by MTT assay relative to control; assay type: functional; conditions: for inhibition of growth at 5 µg/mL: DU-145, 48 h, read-out: GI
Outline: (§1)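 DU-145 cells grown in DMEM with 10% heat-inactivated FBS and streptomycin/penicillin at 37 °C, 5% CO2. Cells seeded at 5×10³/well and left to attach 24 h. Compounds in ethanol, final 0.01, 0.5, 1.0, 2.0 and 5.0 µg/mL, given in triplicate for 48 h. MTT added for 4 h, formazan dissolved in DMSO, A570 read. Viability is A(test)/A(control)×100, mean ± SEM of 3 experiments. IC50 taken from a linear log dose–response fit.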

DU-145 [2] = assay: Antiproliferative activity against human DU145 cells assessed as growth inhibition at 2 ug/mL after 48 hrs by MTT assay relative to control; assay type: functional; conditions: for inhibition of growth at 2 µg/mL: DU-145, 48 h, read-out: GI; outline: as §1
DU-145 [3] = assay: Antiproliferative activity against human DU145 cells assessed as growth inhibition at 0.01 ug/mL after 48 hrs by MTT assay relative to control; assay type: functional; conditions: for inhibition of growth at 0.01 µg/mL: DU-145, 48 h, read-out: GI; outline: as §1
Rattus norvegicus [4] = assay: Antiandrogenic activity in ip dosed Sprague-Dawley rat assessed as increase of serum testosterone level after 6 hrs by ELISA (reference value: 0.742 +/- 0.07 ng/ml); assay type: functional
Outline: (§2)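 Intact male Sprague Dawley rats (200–250 g), 5 per group. Compounds suspended in olive oil:ethanol (95:5), single intraperitoneal dose equimolar to 40 mg/kg finasteride; controls received vehicle alone. Blood taken by cardiac puncture under diethyl ether anaesthesia 6 h after dosing. Serum testosterone measured by competitive ELISA (T-antibody-coated wells, HRP-T conjugate, 4 h at 37 °C, H2O2 substrate 20 min, H2SO4 stop) at 450 nm. Results are mean ± SEM.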

DU-145 [5] = assay: Antiproliferative activity against human DU145 cells assessed as growth inhibition after 48 hrs by MTT assay; assay type: functional, cell-based; conditions: DU-145, 48 h; outline: as §1
DU-145 [6] = assay: Antiproliferative activity against human DU145 cells assessed as growth inhibition at 0.5 ug/mL after 48 hrs by MTT assay relative to control; assay type: functional; conditions: for inhibition of growth at 0.5 µg/mL: DU-145, 48 h, read-out: GI; outline: as §1
DU-145 [7] = assay: Antiproliferative activity against human DU145 cells assessed as growth inhibition at 1 ug/mL after 48 hrs by MTT assay relative to control; assay type: functional; conditions: for inhibition of growth at 1 µg/mL: DU-145, 48 h, read-out: GI; outline: as §1
Rattus norvegicus [8] = assay: Antiandrogenic activity in Sprague-Dawley rat assessed as increase of serum testosterone level at 40 mg/kg, ip equimolar dose of finasteride after 6 hrs by ELISA; assay type: functional; outline: as §2
[9] = Cytotoxicity against Balb/C mouse macrophages assessed as cell viability after 24 hrs by MTT assay; assay type: cell-based; conditions: Macrophage
[10] = Cytotoxicity against Balb/C mouse macrophages assessed as cell viability at 5 ug/ml after 24 hrs by MTT assay; assay type: cell-based, Macrophage; conditions: read-out: Activity

Row | Structure (SMILES) | inhibition of growth at 5 µg/mL (DU-145 [1]) | inhibition of growth at 2 µg/mL (DU-145 [2]) | inhibition of growth at 0.01 µg/mL (DU-145 [3]) | Activity (Rattus norvegicus [4]) | pIC50 (DU-145 [5]) | inhibition of growth at 0.5 µg/mL (DU-145 [6]) | inhibition of growth at 1 µg/mL (DU-145 [7]) | growth inhibition (GI) (DU-145 [1]) | growth inhibition (GI) (DU-145 [2]) | growth inhibition (GI) (DU-145 [3]) | Activity (Rattus norvegicus [8]) | growth inhibition (GI) (DU-145 [6]) | growth inhibition (GI) (DU-145 [7]) | Activity (Rattus norvegicus [8]; route intraperitoneal) | LC50 [9] | viability at 24 h, 5 ug/ml [10]
1 | CC(C)(C)NC(=O)[C@H]1CC[C@H]2[C@@H]3CC[C@H]4NC(=O)C=C[C@]4(C)[C@H]3CC[C@]12C [FINASTERIDE] | 78.5% | 36% | 5% | 1.26 ng/mL | 5.41 | 8.83% | 16.5% |  |  |  |  |  |  |  |  | 
2 | C[C@]12CC[C@H](O)CC1=CC[C@@H]1[C@@H]2CC[C@]2(C)NC(=O)CC[C@@H]12 |  |  |  |  |  |  |  | inactive | inactive | inactive | Active | inactive | inactive |  |  | 
3 | C[C@]12CC[C@H](OC(=O)c3ccc([N+](=O)[O-])cc3)CC1=CC[C@@H]1[C@@H]2CC[C@]2(C)NC(=O)CC[C@@H]12 | 88.9% | 73.5% | 33.9% |  | 5.28 | 41.4% | 57.9% |  |  |  | Active |  |  |  |  | 
4 | Cc1ccc(C(=O)O[C@H]2CC[C@@]3(C)C(=CC[C@@H]4[C@@H]3CC[C@]3(C)NC(=O)CC[C@@H]43)C2)cc1 | 77% | 68.1% | 21.6% |  | 5.12 | 29.5% | 40.7% |  |  |  | Active |  |  |  |  | 
5 | COc1ccc(C(=O)O[C@H]2CC[C@@]3(C)C(=CC[C@@H]4[C@@H]3CC[C@]3(C)NC(=O)CC[C@@H]43)C2)cc1 | 43% | 33.9% | 17.4% |  | 4.82 | 25.2% | 21.3% |  |  |  |  |  |  | 1.05 ng/mL |  | 
6 | C[C@]12CC[C@H](OC(=O)Cc3ccccc3)CC1=CC[C@@H]1[C@@H]2CC[C@]2(C)NC(=O)CC[C@@H]12 | 73.1% | 48.3% |  |  | 5.15 |  |  |  |  | inactive | Active | inactive | inactive |  | 26 µM | 
7 | C[C@]12CC[C@H](OC(=O)c3ccc(Cl)cc3)CC1=CC[C@@H]1[C@@H]2CC[C@]2(C)NC(=O)CC[C@@H]12 | 67.6% | 49.4% | 19% |  | 5.08 | 27.9% | 42.2% |  |  |  | Active |  |  |  |  | 6%
8 | C[C@]12CC[C@H](OC(=O)CCl)CC1=CC[C@@H]1[C@@H]2CC[C@]2(C)NC(=O)CC[C@@H]12 |  |  |  |  |  |  |  | inactive | inactive | inactive |  | inactive | inactive | 0.82 ng/mL |  | 6%
9 | C[C@]12CC[C@H](OC(=O)COc3ccccc3)CC1=CC[C@@H]1[C@@H]2CC[C@]2(C)NC(=O)CC[C@@H]12 |  |  |  |  |  |  |  | inactive | inactive | inactive | Active | inactive | inactive |  |  | 
10 | C[C@]12CC[C@H](OC(=O)c3ccc(O)cc3)CC1=CC[C@@H]1[C@@H]2CC[C@]2(C)NC(=O)CC[C@@H]12 | 69.5% | 65.6% | 30.7% |  | 5.24 | 51.4% | 59.2% |  |  |  | Active |  |  |  |  | 
11 | C[C@]12CC[C@H](OC(=O)c3ccccc3)CC1=CC[C@@H]1[C@@H]2CC[C@]2(C)NC(=O)CC[C@@H]12 | 63.6% | 45% | 28.1% |  | 5.02 | 35.7% | 38.8% |  |  |  | Active |  |  |  |  | 
12 | C[C@]12CC[C@H](OC(=O)c3ccc(N)cc3)CC1=CC[C@@H]1[C@@H]2CC[C@]2(C)NC(=O)CC[C@@H]12 | 82.4% | 48% | 30.5% |  | 5.15 | 43.4% | 45% |  |  |  | Active |  |  |  |  | 
